Source: ChEMBL document CHEMBL2390911, “Synthesis and structure-activity relationships of 2-amino-3-carboxy-4-phenylthiophenes as novel atypical protein kinase C inhibitors” (Bioorg Med Chem Lett, 2013)

Columns and labels:
[1] = Inhibition of atypical PKCzeta in bovine retinal endothelial cells assessed as TNFalpha/VEGF-induced endothelial permeability preincubated for 30 mins followed by TNFalpha induction for 1 hr and VEGF induction for 30 mins measured every 30 mins for 4 hrs by Transwell assay; type: cell-based; settings: Bos taurus, Endothelial cell
In short: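 Retinal endothelial monolayers were given a 5-point compound dose-response, then VEGF/TNF was added for 1.5 h. Flux of 70kDa RITC-dextran across the monolayer was the read-out. Data are the mean of at least n≥8, repeated in independent experiments. EC50 was derived from a variable-slope dose-response fit.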

[2] = molecular target: T1, Protein kinase C zeta type (Homo sapiens, UniProt Q05513); experiment: Inhibition of atypical PKCzeta in HEK293 cells assessed as TNF-induced NFkappaB activation incubated for 3 hrs prior to TNF induction measured after 5 hrs by bright-glo luciferase reporter gene assay; type: cell-based
T1 sequence (Q05513 whole entry): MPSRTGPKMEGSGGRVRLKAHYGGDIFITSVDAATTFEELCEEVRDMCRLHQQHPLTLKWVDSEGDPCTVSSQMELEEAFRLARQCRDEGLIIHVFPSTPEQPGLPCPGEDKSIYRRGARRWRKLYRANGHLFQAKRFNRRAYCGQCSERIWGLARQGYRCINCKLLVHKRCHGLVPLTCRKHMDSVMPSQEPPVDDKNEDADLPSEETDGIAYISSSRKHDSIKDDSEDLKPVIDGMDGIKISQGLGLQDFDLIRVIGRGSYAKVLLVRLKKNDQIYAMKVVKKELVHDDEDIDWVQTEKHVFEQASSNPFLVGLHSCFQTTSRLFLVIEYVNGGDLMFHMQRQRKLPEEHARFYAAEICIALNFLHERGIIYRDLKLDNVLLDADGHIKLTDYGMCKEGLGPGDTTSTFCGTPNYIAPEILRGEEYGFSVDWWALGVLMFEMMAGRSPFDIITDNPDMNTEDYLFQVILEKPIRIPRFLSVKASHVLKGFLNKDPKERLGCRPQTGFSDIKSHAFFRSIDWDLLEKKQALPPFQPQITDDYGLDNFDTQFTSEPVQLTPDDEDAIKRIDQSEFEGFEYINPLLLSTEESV

[3] = molecular target: Voltage-gated inwardly rectifying potassium channel KCNH2 (Homo sapiens, UniProt Q12809); experiment: Inhibition of human ERG
Chain of Voltage-gated inwardly rectifying potassium channel KCNH2 (Q12809 whole entry): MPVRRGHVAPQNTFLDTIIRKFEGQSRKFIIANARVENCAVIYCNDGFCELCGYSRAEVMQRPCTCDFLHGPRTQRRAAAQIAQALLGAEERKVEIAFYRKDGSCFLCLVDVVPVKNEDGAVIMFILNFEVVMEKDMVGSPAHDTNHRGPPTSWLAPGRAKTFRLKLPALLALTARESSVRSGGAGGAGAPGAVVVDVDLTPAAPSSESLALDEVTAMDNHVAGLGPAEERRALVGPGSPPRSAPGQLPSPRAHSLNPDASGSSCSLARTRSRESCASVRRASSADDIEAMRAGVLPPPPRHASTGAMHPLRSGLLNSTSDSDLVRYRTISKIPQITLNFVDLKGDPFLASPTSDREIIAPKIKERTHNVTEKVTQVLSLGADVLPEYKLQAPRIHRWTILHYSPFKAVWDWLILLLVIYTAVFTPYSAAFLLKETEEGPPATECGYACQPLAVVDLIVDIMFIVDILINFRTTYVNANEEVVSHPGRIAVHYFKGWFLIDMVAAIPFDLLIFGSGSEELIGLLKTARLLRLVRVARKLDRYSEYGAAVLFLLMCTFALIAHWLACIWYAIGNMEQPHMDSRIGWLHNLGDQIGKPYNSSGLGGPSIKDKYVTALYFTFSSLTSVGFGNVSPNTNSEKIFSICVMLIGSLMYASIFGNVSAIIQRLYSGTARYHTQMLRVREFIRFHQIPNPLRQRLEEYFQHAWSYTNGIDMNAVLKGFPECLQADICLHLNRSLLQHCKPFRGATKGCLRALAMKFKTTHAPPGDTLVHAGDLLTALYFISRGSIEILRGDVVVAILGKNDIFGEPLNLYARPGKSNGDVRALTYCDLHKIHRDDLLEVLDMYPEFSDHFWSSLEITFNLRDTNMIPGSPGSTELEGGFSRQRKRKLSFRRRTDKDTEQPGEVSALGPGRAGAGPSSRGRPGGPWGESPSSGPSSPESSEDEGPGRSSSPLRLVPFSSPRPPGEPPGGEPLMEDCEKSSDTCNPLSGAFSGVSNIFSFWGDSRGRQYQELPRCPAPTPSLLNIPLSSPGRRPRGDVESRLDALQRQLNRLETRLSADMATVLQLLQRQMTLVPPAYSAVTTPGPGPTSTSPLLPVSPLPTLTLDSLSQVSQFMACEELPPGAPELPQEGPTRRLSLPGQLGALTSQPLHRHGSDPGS

[4] = molecular target: T1, Protein kinase C zeta type; experiment: Inhibition of atypical PKCzeta (unknown origin) using CREBtide as substrate incubated for 1 hr measured every 2.5 mins by ADP Quest assay
[5] = molecular target: T2, Protein kinase C iota type (Homo sapiens, UniProt P41743); experiment: Inhibition of atypical PKCiota (unknown origin) using CREBtide as substrate incubated for 1 hr measured every 2.5 mins by ADP Quest assay
T2 sequence (P41743 whole entry): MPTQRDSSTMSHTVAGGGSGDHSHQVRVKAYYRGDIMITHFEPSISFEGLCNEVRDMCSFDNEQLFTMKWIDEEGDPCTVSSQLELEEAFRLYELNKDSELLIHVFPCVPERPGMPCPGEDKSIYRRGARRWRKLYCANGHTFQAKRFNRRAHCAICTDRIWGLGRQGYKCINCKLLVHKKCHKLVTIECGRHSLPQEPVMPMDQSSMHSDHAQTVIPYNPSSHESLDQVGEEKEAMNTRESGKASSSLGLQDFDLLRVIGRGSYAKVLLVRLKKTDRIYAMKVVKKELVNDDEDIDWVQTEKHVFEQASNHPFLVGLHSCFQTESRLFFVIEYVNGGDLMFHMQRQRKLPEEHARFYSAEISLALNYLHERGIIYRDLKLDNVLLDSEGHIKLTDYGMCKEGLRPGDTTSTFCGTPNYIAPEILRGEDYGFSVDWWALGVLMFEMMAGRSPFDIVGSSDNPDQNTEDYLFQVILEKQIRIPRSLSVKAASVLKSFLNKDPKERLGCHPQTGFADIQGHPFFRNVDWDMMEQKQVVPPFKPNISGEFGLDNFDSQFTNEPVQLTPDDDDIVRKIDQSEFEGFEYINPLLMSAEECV

Structure (SMILES) | EC50 [1] | EC50 [2] | IC50 [3] | IC50 [4] | IC50 [5]
O=C(c1ccc(Nc2nccc(-c3cc4ccccc4s3)n2)cc1)N1CCC(N2CCCC2)CC1 | 1 nM | 3 nM |  |  | 
COc1ccc(-c2csc(N)c2C(=O)OC(C)C)cc1OC |  |  | > 10000 nM |  | 
COc1ccc(-c2csc(N)c2C(=O)OCc2ccccc2)cc1OC |  | 2 nM |  | 6000 nM | 
COc1cccc(COC(=O)c2c(-c3ccc(OC)c(OC)c3)csc2N)c1 | > 100 nM | 1 nM | 1000 nM |  | 900 nM
CCOC(=O)c1c(-c2ccc(N)cc2)csc1N | 270 nM | 1 nM |  | 2000 nM | 
CCOC(=O)c1c(-c2ccc(N(C)C)cc2)csc1N | 280 nM |  | > 10000 nM |  | 900 nM
CCOC(=O)c1c(-c2ccc3c(c2)OCO3)csc1N | 20 nM | 2 nM |  | 2000 nM | 2000 nM
CCOC(=O)c1c(-c2ccc(OC)cc2F)csc1N |  | 10 nM |  | 4000 nM | 
